Experimental data published in ChEMBL document CHEMBL1129574, “Synthesis, structure-activity relationships, and pharmacokinetic properties of dihydroorotate dehydrogenase inhibitors: 2-cyano-3-cyclopropyl-3-hydroxy-N-[3'-methyl-4'-(trifluoromethyl)phenyl ] propenamide and related compounds” (J Med Chem, 1996).

Key:
[1] = target: Dihydroorotate dehydrogenase (quinone), mitochondrial (Rattus norvegicus, UniProt Q63707); assay: Inhibitory concentration tested against enzyme dihydroorotate dehydrogenase in rat
[2] = test system: Mus musculus; assay: In vivo for its ability to inhibit delayed type hypersensitivity in mouse following 30 mg/kg administration.; format: functional
Method in brief: (§1)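 Male CD-1 mice (25–30 g, n = 8-16) sensitized day 0 by s.c. 1 mg methylated BSA in saline/Freund's complete adjuvant; negative controls saline/FCA. Day 7 challenge: MBSA 0.1 mg into right hind footpad, saline in left. Oral dosing once daily days 4–6 plus twice on day 7 (1 h before, 6 h after challenge). Paw edema read 24 h post-challenge; Student's t-test.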

[3] = target: Dihydroorotate dehydrogenase (quinone), mitochondrial (Mus musculus, UniProt O35435); assay: Inhibitory concentration tested on enzyme dihydroorotate dehydrogenase in mouse
[4] = test system: Rattus norvegicus; assay: In vivo for its ability to inhibit delayed type hypersensitivity in rat following 10 mg/kg administration.
[5] = t1/2 in mouse plasma after oral dose (30/mg/Kg); format: ADME, organism-based
Method in brief: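 Male CD-1 mice (25–32 g, n=5/time point) gavaged orally 30 mg/kg (10 mL/kg). Blood by exsanguination under ether at 0, 1, 3, 6, 24, 48, 72 h, pooled per time point, heparinized; plasma stored −20 °C. Drug quantified by reversed-phase HPLC (ODS, pH 7 phosphate/acetonitrile 65:35, UV 300 nm) with internal standard and spiked-plasma calibration.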

[6] = t1/2 in rat plasma after oral dose (10 mg/kg); format: ADME, organism-based
Method in brief: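 Male Wistar CFHB rats (190–220 g, n=3/time point) given 10 mg/kg orally by gavage (10 mL/kg). Cardiac-puncture blood under ether at 0, 1, 3, 6, 24, 48, 72 h, individual heparinized samples; plasma kept at −20 °C. Levels by HPLC (ODS column, 0.1 M pH 7 phosphate 65%/acetonitrile 35%, UV 300 nm), internal standard, peak-area calibration from spiked blank plasma.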

[7] = test system: Mus musculus; assay: In vivo ability to inhibit delayed type hypersensitivity in mouse at a concentration of 100 mg/kg; format: functional; method in brief: as §1
[8] = test system: Rattus norvegicus; assay: In vivo ability to inhibit delayed type hypersensitivity in rat at a concentration of 50 mg/kg; format: functional
Method in brief: (§2)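 Male CFHB rats (160-180 g, n=7-12) sensitized day 0 by tail-base s.c. FCA (0.4 mg M. tuberculosis in liquid paraffin); controls got incomplete adjuvant. Day 7 challenge: soluble M. tuberculosis extract 0.4 mg into right hind footpad, saline in left. Oral dosing once daily days 4-6 and twice day 7 (1 h before, 6 h after). Edema read at 24 h; Student's t-test.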

[9] = test system: Rattus norvegicus; assay: Compound was tested in vivo for its ability to inhibit DTH(delayed type hypersensitivity ) in rat at a concentration of 50 mg/kg; format: functional; method in brief: as §2
[10] = test system: Mus musculus; assay: Compound was tested in vivo for its ability to inhibit DTH(delayed type hypersensitivity ) in mouse at a concentration of 100 mg/kg; format: functional; method in brief: as §1

Chain of Dihydroorotate dehydrogenase (quinone), mitochondrial (Rattus norvegicus, UniProt Q63707) (Q63707 whole entry): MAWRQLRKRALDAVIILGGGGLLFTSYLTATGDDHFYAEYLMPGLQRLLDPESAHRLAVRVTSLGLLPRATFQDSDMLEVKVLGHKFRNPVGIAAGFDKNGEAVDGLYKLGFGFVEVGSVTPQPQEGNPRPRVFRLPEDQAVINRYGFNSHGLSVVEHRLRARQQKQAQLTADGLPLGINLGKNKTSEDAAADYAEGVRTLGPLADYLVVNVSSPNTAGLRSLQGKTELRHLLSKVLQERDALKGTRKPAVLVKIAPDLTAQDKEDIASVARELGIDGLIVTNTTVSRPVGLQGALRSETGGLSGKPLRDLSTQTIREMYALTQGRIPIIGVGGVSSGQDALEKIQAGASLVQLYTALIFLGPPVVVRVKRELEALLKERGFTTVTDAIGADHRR
Chain of Dihydroorotate dehydrogenase (quinone), mitochondrial (Mus musculus, UniProt O35435) (O35435 whole entry): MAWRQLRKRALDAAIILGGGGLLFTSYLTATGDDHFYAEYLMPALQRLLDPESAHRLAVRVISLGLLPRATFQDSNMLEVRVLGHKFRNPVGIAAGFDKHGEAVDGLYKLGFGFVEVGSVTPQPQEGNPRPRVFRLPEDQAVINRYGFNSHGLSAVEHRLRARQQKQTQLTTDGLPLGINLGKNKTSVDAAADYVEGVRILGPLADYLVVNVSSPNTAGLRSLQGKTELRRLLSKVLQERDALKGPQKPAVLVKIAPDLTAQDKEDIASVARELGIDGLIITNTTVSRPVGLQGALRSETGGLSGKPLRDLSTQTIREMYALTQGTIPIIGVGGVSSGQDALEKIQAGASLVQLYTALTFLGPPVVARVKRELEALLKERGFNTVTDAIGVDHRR

SMILES	IC50 [1] [nM]	inhibition in vivo at 30 mg/kg [2] [%]	IC50 [3] [nM]	inhibition in vivo at 10 mg/kg [4] [%]	half-life [5] [h]	half-life [6] [h]	inhibition in vivo at 100 mg/kg [7] [%]	inhibition in vivo at 50 mg/kg [8] [%]	inhibition in vivo at 50 mg/kg [9] [%]	inhibition in vivo at 100 mg/kg [10] [%]
Cc1cc(Cl)ccc1NC(=O)/C(C#N)=C(\O)C1CC1	1250	54	3720	30						
Cc1cc(NC(=O)/C(C#N)=C(\O)C2CC2)ccc1Cl	33	41	40	42	8	2				
CN(C(=O)c1ccc(NC(=O)/C(C#N)=C(\O)C2CC2)cc1)c1ccc(Cl)cc1	19100		2240				-8	22		
N#C/C(C(=O)Nc1ccc(-c2ccccc2)cc1)=C(/O)C1CC1	1480						33	70		
N#C/C(C(=O)Nc1ccc(Oc2ccc(C(F)(F)F)cc2)cc1)=C(/O)C1CC1	3550	-17	1510	39						
N#C/C(C(=O)Nc1ccc(C(F)(F)F)cc1)=C(/O)C1CCCO1 (centres undefined)	44700		7940				29	11		
N#C/C(C(=O)Nc1ccc(C(N)=O)cc1)=C(/O)C1CC1	14100		> 100000				-18	20		
N#C/C(C(=O)Nc1ccc(Oc2ccc(Cl)cc2)cc1)=C(/O)C1CC1	1510	63	832	31	21	39				
Cc1oncc1C(=O)Nc1ccc(C(F)(F)F)cc1 [LEFLUNOMIDE]	9	84	30	78						
COC(=O)c1ccc(NC(=O)/C(C#N)=C(\O)C2CC2)cc1			1120				34	59		
N#C/C(C(=O)Nc1ccc(Cl)nc1)=C(/O)C1CC1		9	1780					71		
N#C/C(C(=O)Nc1ccc(O)cc1)=C(/O)C1CC1	7940		> 100000				-11	37		
C#C/C(O)=C(\C#N)C(=O)Nc1ccc(C(F)(F)F)cc1	500		2090						4	45
N#C/C(C(=O)Nc1ccc(C=Cc2ccc(Cl)cc2)cc1)=C(/O)C1CC1			22				19	52		
N#CCc1ccc(NC(=O)/C(C#N)=C(\O)C2CC2)cc1	4570		37200						3	36
N#C/C(C(=O)Nc1ccc(Cl)cn1)=C(/O)C1CC1	76		200				48	64		
N#C/C(C(=O)Nc1ccc(C(F)(F)F)cc1)=C(/O)C1CC1	21	85	47	53	28	8				
N#C/C(C(=O)Nc1ccc(-c2nc(C(F)(F)F)cs2)cc1)=C(/O)C1CC1	3000		50000	30						
N#C/C(C(=O)Nc1ccc(-c2cccs2)cc1)=C(/O)C1CC1	631		2510	34						
N#C/C(C(=O)Nc1ccc(C(F)(F)F)cc1)=C(/O)C1CCCN1 (centres undefined)	> 100000		> 100000				-4	-16		
N#C/C(C(=O)Nc1ccc(C(=O)c2ccc(Cl)cc2)cc1)=C(/O)C1CC1	590	4	562	-19						
N#C/C(C(=O)Nc1ccc(C(F)(F)F)cc1)=C(/O)C1CCCC1	31600		28200				58	19		
CCc1cc(NC(=O)/C(C#N)=C(\O)C2CC2)ccc1C(F)(F)F	40	61	71	74	6	6				

SMILES	IC50 [1] [nM]	inhibition in vivo at 30 mg/kg [2] [%]	IC50 [3] [nM]	inhibition in vivo at 10 mg/kg [4] [%]	half-life [5] [h]	half-life [6] [h]	inhibition in vivo at 100 mg/kg [7] [%]	inhibition in vivo at 50 mg/kg [8] [%]	inhibition in vivo at 50 mg/kg [9] [%]	inhibition in vivo at 100 mg/kg [10] [%]
N#C/C(C(=O)Nc1ccc(C(F)(F)F)cc1)=C(/O)C1CCOC1 (centres undefined)	17800		11700				29	14		
N#C/C(C(=O)Nc1ccc(Br)cn1)=C(/O)C1CC1	37	4		66	7	13				
COc1ccc(NC(=O)/C(C#N)=C(\O)C2CC2)cc1	186		3720				9	57		
Cc1ccc(NC(=O)/C(C#N)=C(\O)C2CC2)cc1	234		288						28	47
CN1CCCC1/C(O)=C(\C#N)C(=O)Nc1ccc(C(F)(F)F)cc1 (centres undefined)	> 100000		> 100000				10	23		
N#C/C(C(=O)Nc1ccc(/C=C/c2ccc(Cl)cc2)cc1)=C(/O)C1CC1			12600		43	> 30	69	46		
Cc1ccc(NC(=O)/C(C#N)=C(\O)C2CC2)cc1Cl	79		282				43	31		
N#C/C(C(=O)Nc1ccc(C(=O)O)cc1)=C(/O)C1CC1	1480		3720				-6	39		
N#C/C(C(=O)Nc1ccc(-c2ccco2)cc1)=C(/O)C1CC1			5900				-13	58		
CS(=O)(=O)c1ccc(NC(=O)/C(C#N)=C(\O)C2CC2)cc1			15100						50	36
N#C/C(C(=O)Nc1ccc(N)cc1)=C(/O)C1CC1	21900		31600				32	1		
N#C/C(C(=O)Nc1ccc(-c2ncco2)cc1)=C(/O)C1CC1	4270		20000				17	42		
Cc1cc(NC(=O)/C(C#N)=C(\O)C2CC2)ccc1C(F)(F)F	14	81	55	59	8	4				
C=C/C(O)=C(\C#N)C(=O)Nc1ccc(C(F)(F)F)cc1	23						7		74	
Cc1cc(NC(=O)/C(C#N)=C(\O)C2CC2)ccc1C#N	28	66	36	50	7	6				
N#C/C(C(=O)Nc1ccc(C#Cc2ccc(Cl)cc2)cc1)=C(/O)C1CC1		61	5000	61	68	84				
CC(=O)c1ccc(NC(=O)/C(C#N)=C(\O)C2CC2)cc1	68		3800	59	4	6	32			
N#C/C(C(=O)Nc1ccc(C(F)(F)F)cc1)=C(/O)C1CCC1	282		209				4	1		
Cc1cc(NC(=O)/C(C#N)=C(\O)C2CC2)ccc1Br	50		63		2	4	86	66		
N#C/C(C(=O)Nc1ccc(Oc2ccccc2)cc1)=C(/O)C1CC1	290						9	6		
N#C/C(C(=O)Nc1ccncc1)=C(/O)C1CC1	11700		8910				22	17		
N#C/C(C(=O)Nc1ccc(-c2ccc(F)cc2)cc1)=C(/O)C1CC1	2140	53	8510	79						
